# HCV core dimer – HCV core protein dimerization inhibition; TR-FRET GST/Flag-core106 dimerization, 1536-well; inhibition, % at 5 µM; hit rate 0.33% among 300,000;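 active means inhibition above the mean of all tested compounds plus 3 SD, set per screening campaign, cut at about 45% in these data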
#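 Assay system – GST-tagged and Flag-tagged HCV core protein residues 1-106 · Quantity – core106 proteins, GST 13.5 nM and Flag 17 nM · Benchmarks – unlabelled core106 and no-GST-core106 wells · Read-out basis – percent inhibition of core106 dimerization signal · Detection – time-resolved FRET, ex 340 nm, em 617 and 671 nm · Schedule – 4 h at 22.5 °C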
# APOBEC3A inh – inhibitors of human APOBEC3A DNA deaminase; P31941; hit rate 0.41% among 330,000; AID 493011; recombinant A3A, FAM/TAMRA ssDNA deamination fluorescence; inhibition, % at 20 µM;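 active means at least 40% inhibition at 20 µM here, with at most 30% in a related deaminase screen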
# APOBEC3G inh – inhibitors of human APOBEC3G DNA deaminase | inhibition, % at 20 µM | recombinant A3G, ssDNA deamination FAM/TAMRA fluorescence | hit rate 0.28% among 330,000 | Q9HC16;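 active means inhibition of at least 40% at 20 µM, with no more than 30% in the related APOBEC3A deaminase screen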
# ABHD5 PLIN5 PPI – inhibitors of human ABHD5-perilipin-5 interaction; Q00G26+Q8WTS1; hit rate 0.78% among 360,000; inhibition, % at 4 µM; Split G. princeps luciferase complementation, luminescence, 4 h;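 active means inhibition above the mean inhibition across every tested compound plus 3 SD, cut at about 22% in these data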
# HCV NS3 hel inh – HCV NS3 helicase inhibition | NS3 helicase DNA unwinding, Cy5 molecular beacon fluorescence | inhibition, % at 10.9 µM | hit rate 0.56% among 290,000 | AID 1800;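 active means inhibition above the mean of all tested compounds plus 3 SD, set per campaign, cut at about 35% in these data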
#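 Assay system – hepatitis C virus NS3 helicase domain fragment enzyme · Buffer or medium – MOPS pH 6.5, MgCl2, DTT, Tween20, BSA · Reagent – Cy5/quencher beacon DNA duplex and ATP to start · Compound – single 10.9 µM dose · Timing – 1 h at 25 °C · Technique – Cy5 beacon fluorescence read at start and 1 h · Measure – % inhibition of unwinding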
# PRMT1 FP inh – PRMT1 (human) inhibition, primary screen; hit rate 1.3% among 370,000; Q99873; AID 652257; recombinant PRMT1, activity-based probe fluorescence polarization; inhibition, % at 2.79 µM;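 active means inhibition above about 21% made by adding two undisclosed values, limit read from the data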
# NS3 helicase cf – confirmation of Hepatitis C virus NS3 helicase inhibitors | inhibition, % at 10.9 µM | hit rate 31% among 1,600 | shares compounds with HCV NS3 hel inh | NS3 helicase DNA unwinding, Cy5 molecular beacon fluorescence;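 active means inhibition above the mean of all tested compounds plus 3 SD, cutoff set per campaign, cut at about 36% in these data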
# FID counter trip – counter-screen for HCV NS3 helicase inhibitors: DNA intercalator displacement. hit rate 4% among 1,600. AID 1945. DNA fluorescent intercalator displacement, fluorescence. shares compounds with HCV NS3 hel inh. inhibition, % at 7.9 µM; in the data active means inhibition above about 37%;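 further: higher means more displacement of ethidium bromide from the DNA hairpin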
# A number is an active result; n = inactive; x = not tested or not shown. Hits are enriched below; roughly 2.9% of the tested compounds scored in any of these assays.
SMILES,HCV core dimer,APOBEC3A inh,APOBEC3G inh,ABHD5 PLIN5 PPI,HCV NS3 hel inh,PRMT1 FP inh,NS3 helicase cf,FID counter trip
CC(/C=C/c1ccco1)=N\NC(=O)c1cccnc1,n,n,n,n,n,n,x,x
COc1cccc(/C=C2/C(=O)NN(c3ccc(F)cc3)C2=O)c1,x,n,n,n,48,n,n,n
NC(=O)CC1Nc2cccc3cccc(c23)NC1=O (stereo not drawn),n,n,n,n,61,n,n,n
CCN(C(=O)COC(=O)c1cc([N+](=O)[O-])ccc1N1CCOCC1)c1ccccc1,x,n,n,n,x,n,x,x
CC1=CC(=O)C(C(C)C)=C/C1=N/OS(=O)(=O)c1ccccc1,n,n,n,n,n,n,x,x
Cc1cc(C(=O)Nc2sc(C)c(C)c2C#N)no1,n,n,n,n,n,n,x,x
CCOC(=O)c1c(-c2ccccc2)oc2ccc(OCC(=O)NNC(=O)CCC(=O)O)cc12,x,n,n,n,41,n,n,n
COc1ccc(CN(CCC(c2ccccc2)c2ccco2)C(=O)c2ccco2)cc1 (stereo not drawn),n,n,n,n,n,n,x,x
CCCCC(=O)NC(=S)Nc1cc(C(=O)O)ccc1Cl,n,n,n,n,55,n,n,n
O=C1CC(Nc2ccc(N3CCOCC3)cc2)C(=O)N1c1cccc(C(F)(F)F)c1 (stereo not drawn),n,n,n,n,48,x,n,n
Cc1cc(NS(=O)(=O)c2ccc(NC(=O)/C=C/c3c(F)cccc3Cl)cc2)nc(C)n1,n,n,n,n,36,n,n,n
Cc1cccc(NC(=O)c2ncn3c2C(=O)NC[C@H]3C)c1,x,x,x,n,x,n,x,x
Cc1ccc(/C(O)=C2/C(=O)C(=O)N(c3ccccn3)C2c2cccc([N+](=O)[O-])c2)cc1 (stereo not drawn),n,n,n,n,48,n,n,n
COc1cccc(C(=O)Nc2nnc(S(=O)(=O)Nc3cccc(C)c3)s2)c1,n,n,n,n,46,n,n,n
CN1CCN(C(c2ccc(Br)cc2)c2cc(Cl)c3cccnc3c2O)CC1 (stereo not drawn),n,n,n,n,40.0,n,n,74.2
Cc1noc(C)c1COc1ccccc1C(=O)NCCOc1ccccc1,x,n,n,n,x,n,x,x
Cc1ccc(CNC(=O)C2CCCN2C(=O)Nc2ccc(F)cc2)cc1 (stereo not drawn),n,n,n,n,n,n,x,x
O=[N+]([O-])c1ccc(NCc2ccccc2N2CCC(CO)CC2)nc1,n,n,n,n,n,n,x,x
S=c1nc(COc2ccccc2)[nH]c2ccccc12,n,n,n,n,42,n,n,n
COc1ccccc1NC(=O)/C=C\c1ccco1,n,n,n,n,53,n,n,n
Cn1c(SCC(=O)c2ccc(-c3ccccc3)cc2)nnc1-c1ccco1,n,n,n,n,68,n,n,n
C=CCOC(=O)c1[nH]c2c(c1C)C(=O)CC(c1ccco1)C2 (stereo not drawn),n,n,n,x,39,x,n,n
Cc1cccc(C)c1NC(=O)C(c1ccccc1)N1CCC(c2ccccc2)CC1 (stereo not drawn),x,x,x,n,x,n,x,x
COC(=O)N/N=C/c1cc(C)n(-c2ccc(F)cc2)c1C,n,n,n,n,42,n,n,n
COc1ccc(N2CCN(C(=O)CN(c3ccccc3)S(=O)(=O)c3ccc(OC)cc3)CC2)cc1,n,n,n,n,40,n,n,n
SMILES,HCV core dimer,APOBEC3A inh,APOBEC3G inh,ABHD5 PLIN5 PPI,HCV NS3 hel inh,PRMT1 FP inh,NS3 helicase cf,FID counter trip
O=C(O)CC(C(=O)O)N1C(=O)/C(=C/C=C/c2ccco2)SC1=S (stereo not drawn),n,n,n,n,74,54,87,n
Nc1ncnc2c1ncn2[C@@H]1O[C@H](C(=O)N(CCC2=CCCCC2)CC2CC2)[C@@H](O)[C@H]1O,x,x,x,n,x,n,x,x
CSCC[C@H](NC(=O)[C@H](Cc1ccccc1)n1c(=O)[nH]c2ccccc2c1=O)C(=O)N1CCC[C@H]1C(=O)O,n,n,n,n,n,n,x,x
N=C1S/C(=C\c2ccco2)C(=O)N1c1ccc2c(c1)OCO2,n,n,n,n,40,n,n,n
CCN(CC)CC(O)c1cccn1-c1ccc(CNC(=O)NC(C)C)cc1 (stereo not drawn),n,n,n,n,39,n,n,n
CCOC(=O)CC(=O)CSc1ccc2nnc(-c3ccc(F)cc3)n2n1,n,n,n,n,38,n,n,n
O=S(=O)(NC1CCCCC1)c1ccc(Cl)s1,n,n,n,n,52,n,n,n
O=C(NC(Cc1ccccc1)C(=O)N1CCN(c2ccccn2)CC1)c1ccco1 (stereo not drawn),n,n,n,n,49,n,n,n
CCN(c1ccccc1)S(=O)(=O)c1ccc(OC)c(NC(=O)c2cc(Cl)ccn2)c1,x,n,n,n,x,n,x,x
CCCc1nn2c(=O)cc(O)nc2s1,n,n,n,n,n,n,x,x
Cc1cc(C)cc(OCC(=O)NNC(=O)CC(C)c2ccccc2)c1 (stereo not drawn),x,x,x,n,x,n,x,x
O=C(NCCO)Nc1ccc2nc(-c3ccco3)c(-c3ccco3)nc2c1,76,n,n,x,57,x,67,38
CCn1cc(CNC(=O)c2ccc(Cl)c([N+](=O)[O-])c2)c(C)n1,n,n,n,n,36.0,n,n,n
COC(=O)CCC(=O)N1CCC(CCC(=O)NCc2ccc(F)cc2)CC1,x,n,n,n,n,n,x,x
C[C@H]1CN([C@@H](C)CO)C(=O)CCCn2cc(nn2)CO[C@@H]1CN(C)C(=O)OCc1ccccc1,x,x,x,n,x,n,x,x
O=C(NNc1nc2ccccc2s1)c1ccccc1F,n,n,n,n,50.9,n,n,n
Cc1cc(NC(=O)C2CC(=O)N(c3ccccc3C)C2)no1 (stereo not drawn),n,n,n,n,36,n,n,n
O=c1[nH]n2c(=O)c3c([nH]c2c1N=Nc1cccc(C(F)(F)F)c1)CCCC3,n,n,n,n,64,n,79,n
COC(=O)C1=C(C)N(Cc2ccccc2)C(=NCc2cccc(C(F)(F)F)c2)N[C@H]1c1cccc(C(F)(F)F)c1,x,n,n,n,x,x,x,x
O=C1CC(=O)c2c1cccc2[N+](=O)[O-],x,x,x,x,36.7,x,90.3,n
CCCNC(=O)C1(C)CCN(CCOc2ccc(Cl)cc2)C1 (stereo not drawn),x,x,x,n,x,n,x,x
O=C(c1sc2cc(F)ccc2c1Cl)N1CCN(c2cccc(Cl)c2)CC1,n,n,n,n,n,n,x,x

# Screens: PubChem BioAssay, several laboratories
